Test [1] has as its system SK-HEP1. Description: Cytotoxicity against human SKHEP1 cells assessed as cell death after 48 hrs by MTT assay. The class given is functional, cell-based. The following applies: SK-HEP1, 48 h. The method, boiled down:
(§1)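 MTT read-out in SK-Hep-1 cells kept in DMEM with 10% FBS, penicillin/streptomycin and amphotericin B at 37 °C under 5% CO2. Reduced dye solubilized in DMSO and absorbance read at 570 nm. The concentration giving 50% growth inhibition was interpolated from dose–response curves.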
For orientation: Tetrazolium dyes change colour on reduction, which living cells bring about.

Test [2] deals with SK-HEP1. Description: Induction of apoptosis in human SKHEP1 cells assessed as accumulation at sub-G1 phase at 5 uM after 24 hrs by propidium iodide staining based flow cytometry. The class given is functional, cell-based. Put shortly:
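SK-Hep-1 cells were treated 24 h at 5 μM, then trypsinized, pelleted, washed in PBS and stained with propidium iodide. Apoptotic cells were counted by flow cytometry as the sub-G1 fraction. Mean of n = 3 with SD; P <0.05 taken as significant.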

For test [3], the target named is Protein CIP2A (Homo sapiens) (UniProt Q8TCG1). Description: Inhibition of CIP2A-mediated PP2A-dependent AKT phosphorylation in human SKHEP1 cells at 5 uM after 30 hrs by Western blot analysis. The class given is cell-based. The following applies: SK-HEP1. The method, boiled down:
(§2)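 SK-Hep-1 cells (3 × 10^5 per 60 mm dish) were exposed to 5 μM for 30 h. Lysates were loaded at 40 μg per lane and immunoblotted for CIP2A, phospho-Akt, PARP and actin.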

Test [4] has as its system SK-HEP1. Description: Cytotoxicity against human SKHEP1 cells assessed as growth inhibition after 48 hrs by MTT assay. Type of test: functional, cell-based. As to conditions: SK-HEP1, 48 h. The method, boiled down: as §1
The subject of test [5] is SK-HEP1. Description: Induction of apoptosis in human SKHEP1 cells assessed as DNA fragmentation at 5 uM after 24 hrs by ELISA. Type of test: functional, cell-based. The method, boiled down: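 DNA fragmentation was measured in SK-Hep-1 cells after 24 h of exposure, using a cell death ELISA kit.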
Background: ELISA stands for enzyme-linked immunosorbent assay.

Test [6] deals with T1, Epidermal growth factor receptor (Homo sapiens, UniProt P00533). Description: Inhibition of EGFR phosphorylation in human PC9 cells at 2 uM after 24 hrs by Western blot analysis. Type of test: cell-based. The following applies: PC-9. Put shortly:
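PC9 cells (3 × 10^5 per 60 mm dish), grown in DMEM with 10% FBS at 37 °C and 5% CO2, were treated 24 h at 2 μM. Lysates were loaded at 40 μg per lane and immunoblotted for EGFR phosphorylation.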
In general terms: Immunoblotting shows a protein as a band on a membrane.

Test [7] deals with SK-HEP1. Description: Inhibition of CIP2A expression in human SKHEP1 cells at 20 uM after 24 hrs by Western blot analysis. The class given is functional, cell-based. Put shortly: (§3)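 SK-Hep-1 cells (3 × 10^5 per 60 mm dish) were treated 24 h, in the primary screen at 20 μM. Lysates were loaded at 40 μg per lane and blotted for CIP2A against actin.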
The target in test [8] is Protein CIP2A (Homo sapiens) (UniProt Q8TCG1). Description: Inhibition of CIP2A in human SKHEP1 cells at 5 uM after 30 hrs by Western blot analysis. As to conditions: SK-HEP1. Type of test: cell-based. The method, boiled down: as §2
The test system of test [9] is SK-HEP1. Description: Induction of apoptosis in human SKHEP1 cells assessed as increase in PARP cleavage at 5 uM after 30 hrs by Western blot analysis. The class given is functional, cell-based. The method, boiled down: as §2
Test [10] addresses T1, Epidermal growth factor receptor. Description: Inhibition of EGFR phosphorylation in human PC9 cells after 24 hrs by Western blot analysis. The class given is cell-based, PC-9.
Test [11] deals with SK-HEP1. Description: Cytotoxicity against human SKHEP1 cells assessed as cell death after 24 hrs by MTT assay.
Test [12] deals with SK-HEP1. Description: Inhibition of CIP2A expression in human SKHEP1 cells after 24 hrs by Western blot analysis. The class given is functional, cell-based. Put shortly:
as §3

Test [13] deals with Protein CIP2A (Homo sapiens) (UniProt Q8TCG1). Description: Inhibition of CIP2A-mediated PP2A-dependent AKT phosphorylation in human SKHEP1 cells at 5 uM after 30 hrs by Western blot analysis in presence of okadaic acid. The class given is cell-based. As to conditions: SK-HEP1.

The results in this text go back to ChEMBL document CHEMBL2146407, “Development of erlotinib derivatives as CIP2A-ablating agents independent of EGFR activity” (Bioorg Med Chem, 2012).

Calls of active or inactive are those of the source. The calls are words filed in the database; no cut-off is given here.

T1 sequence (P00533 whole entry): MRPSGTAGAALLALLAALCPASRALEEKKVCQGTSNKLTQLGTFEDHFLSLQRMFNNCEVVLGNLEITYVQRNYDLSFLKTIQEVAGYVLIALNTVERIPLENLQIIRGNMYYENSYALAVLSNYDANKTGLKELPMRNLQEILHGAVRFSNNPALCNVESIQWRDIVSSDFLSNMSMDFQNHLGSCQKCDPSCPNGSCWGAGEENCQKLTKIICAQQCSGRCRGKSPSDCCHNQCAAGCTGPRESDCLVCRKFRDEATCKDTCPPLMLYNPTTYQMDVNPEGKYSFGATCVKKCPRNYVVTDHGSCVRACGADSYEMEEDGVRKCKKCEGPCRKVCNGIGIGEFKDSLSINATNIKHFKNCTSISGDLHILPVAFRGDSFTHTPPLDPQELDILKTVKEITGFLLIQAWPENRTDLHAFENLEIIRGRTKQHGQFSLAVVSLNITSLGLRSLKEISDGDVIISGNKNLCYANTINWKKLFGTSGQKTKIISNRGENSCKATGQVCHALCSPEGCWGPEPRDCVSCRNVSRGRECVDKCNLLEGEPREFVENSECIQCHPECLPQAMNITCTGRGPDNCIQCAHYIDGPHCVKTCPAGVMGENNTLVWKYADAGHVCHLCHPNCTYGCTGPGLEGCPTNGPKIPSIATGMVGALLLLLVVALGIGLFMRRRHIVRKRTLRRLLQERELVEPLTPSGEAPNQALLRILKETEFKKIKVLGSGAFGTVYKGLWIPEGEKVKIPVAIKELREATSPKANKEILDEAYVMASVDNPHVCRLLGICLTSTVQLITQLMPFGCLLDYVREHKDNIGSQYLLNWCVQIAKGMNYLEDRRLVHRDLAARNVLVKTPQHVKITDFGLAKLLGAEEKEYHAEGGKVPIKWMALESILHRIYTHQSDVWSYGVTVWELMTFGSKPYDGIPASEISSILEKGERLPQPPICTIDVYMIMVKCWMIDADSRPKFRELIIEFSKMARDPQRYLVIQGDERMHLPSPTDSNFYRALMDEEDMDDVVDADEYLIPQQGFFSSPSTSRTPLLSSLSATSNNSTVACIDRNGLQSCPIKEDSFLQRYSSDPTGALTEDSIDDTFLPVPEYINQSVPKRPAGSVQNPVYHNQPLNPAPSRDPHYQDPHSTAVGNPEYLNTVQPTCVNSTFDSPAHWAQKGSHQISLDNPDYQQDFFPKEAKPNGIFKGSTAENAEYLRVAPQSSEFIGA

What is called IC50 is the midpoint of a concentration-inhibition curve. With `COc1cc2nc(Cl)nc(Nc3ccc(O)c(C)c3)c2cc1OC`, in the test with SK-HEP1 [1], the IC50 was above 40 µM.
`C#Cc1cccc(Nc2nc(NCc3ccccc3)nc3cc(OC)c(OC)cc23)c1`: the result in the test with SK-HEP1 [2], in the test with SK-HEP1 [5] and in the test on SK-HEP1 [9] was Active. Moreover, the inhibition result (in test [3]; in the test with SK-HEP1 [7]; in test [8]) was “Active” each time. Also, the IC50 in the test with SK-HEP1 [4] is 2.8 µM. Further, the inhibition result in test [6] was “inactive”.
Take `Clc1nccc(NCc2ccccc2)n1`: in the test on SK-HEP1 [7], the inhibition entry was “inactive”. Moreover, the IC50 in the test on SK-HEP1 [1] was above 40 µM.
For `C#Cc1cccc(Nc2ccnc(Cl)n2)c1`, in the test on SK-HEP1 [7], the inhibition result is “inactive”. Also, in the test with SK-HEP1 [1], the IC50 is above 40 µM.
On the same counts, the results for `Clc1cccc(Nc2ccnc(Cl)n2)c1` are “inactive” and above 40 µM.
For `COc1cc2nc(Cl)nc(Nc3cc(C)ccc3F)c2cc1OC`, the IC50 in the test with SK-HEP1 [1] is above 40 µM.
As for `C#Cc1cccc(Nc2nc(Nc3cccc(Cl)c3)nc3cc(OC)c(OC)cc23)c1`, in the test on SK-HEP1 [4], the IC50 was 7.1 µM. Also, in the test with SK-HEP1 [7], the inhibition result is “Active”.
For the molecule `COc1cc2nc(Cl)nc(Nc3ccc(Oc4ccccc4)cc3)c2cc1OC`, the IC50 with SK-HEP1 [1] amounted to 15.3 µM.
Same read-out and setting: with `COc1cc2nc(Cl)nc(NCc3ccccc3)c2cc1OC` the figure was 19.8 µM.
As to `C#Cc1cccc(N(C)c2nc(Cl)nc3cc(OC)c(OC)cc23)c1`, in the test on SK-HEP1 [1], the IC50 came out at 12.3 µM.
Turning to `COc1cc2nc(Cl)nc(Nc3ccc(Cl)c(C(F)(F)F)c3)c2cc1OC`, the IC50 with SK-HEP1 [1] came to 8.8 µM.
For `C#Cc1cccc(Nc2nc(Nc3ccc(Cl)c(C(F)(F)F)c3)nc3cc(OC)c(OC)cc23)c1`, the IC50 in the test with SK-HEP1 [4] was 6.8 µM. For the same molecule, the inhibition entry in the test on SK-HEP1 [7] was “Active”.
In the case of `FC(F)(F)c1cc(Nc2ccnc(Cl)n2)ccc1Cl`, the inhibition result with SK-HEP1 [7] was “inactive”. The IC50 in the test on SK-HEP1 [1] was above 40 µM.
On the same counts, the results for `FC(F)(F)c1cc(Nc2ccnc(Nc3ccc(Cl)c(C(F)(F)F)c3)n2)ccc1Cl` are “Active” and 13.8 µM.
As for `COc1cc2nc(Cl)nc(Nc3cccc(Cl)c3)c2cc1OC`, the IC50 in the test with SK-HEP1 [1] came out at 16.5 µM.
The molecule `C#Cc1cccc(Nc2nc(Cl)nc3cc(OC)c(OC)cc23)c1` had an IC50 in [10] above 8 µM.
`Clc1nccc(Nc2ccc(Oc3ccccc3)cc2)n1`: the inhibition entry in the test with SK-HEP1 [7] is “inactive”. The IC50 in the test on SK-HEP1 [1] is above 40 µM.
Regarding `COc1cc2nc(Cl)nc(Nc3cccc(O)c3)c2cc1OC`, the inhibition result in [3] and in [8] was “inactive” each time. Moreover, the 50% inhibitory concentration (IC50) in the test with SK-HEP1 [1] is above 40 µM. In addition, the result with SK-HEP1 [9] was inactive.
Turning to `C#Cc1cccc(Nc2ccnc(Nc3cccc(C#C)c3)n2)c1`, the inhibition result in the test on SK-HEP1 [7] was “Active”. Moreover, the IC50 in the test on SK-HEP1 [1] turned out to be 3.7 µM.
As to `C#Cc1cccc(Nc2nc(Nc3ccc(Oc4ccccc4)cc3)nc3cc(OC)c(OC)cc23)c1`, the outcome in the test on SK-HEP1 [2], in the test with SK-HEP1 [5] and in the test with SK-HEP1 [9] was Active. Further, the inhibition result (in test [3]; in the test with SK-HEP1 [7]; in [8]) was “Active” in each case. In addition, in the test with SK-HEP1 [4], the IC50 amounted to 2.8 µM. Besides, in the test with SK-HEP1 [11], the Activity entry was “Dose-dependent effect”. Moreover, the inhibition entry in [6] and in [13] was “inactive” throughout. Further, the inhibition entry in the test on SK-HEP1 [12] is “Dose-dependent effect”.
Regarding `C#Cc1cccc(Nc2nc(Nc3cc(C)ccc3F)nc3cc(OC)c(OC)cc23)c1`, the IC50 in the test on SK-HEP1 [4] was 4.5 µM. Moreover, in the test with SK-HEP1 [7], the inhibition result is “Active”.
The matching figures for `C#Cc1cccc(Nc2nc(Nc3ccc(Oc4ccc(C#N)cc4)cc3)nc3cc(OC)c(OC)cc23)c1`: 14.5 µM and “Active”.
On to `COc1cc2nc(Cl)nc(Nc3cccc(Oc4ccc(C#N)cc4)c3)c2cc1OC`, for which the IC50 in the test with SK-HEP1 [1] is above 40 µM.
For the molecule `C#Cc1cccc(Nc2nc(Nc3cccc(Oc4ccc(C#N)cc4)c3)nc3cc(OC)c(OC)cc23)c1`, the 50% inhibitory concentration (IC50) with SK-HEP1 [4] was found to be 3.9 µM. The inhibition entry in the test with SK-HEP1 [7] is “Active”.
